Molecules are shown by their SMILES. Like-named read-outs stand apart in the source and are kept apart here. Some results are limits rather than exact numbers.

The conditions of data set [1]: in rodents, cited from earlier work.
Another data set deals with BT-474. The data set is described as follows: Growth inhibition assay, BT-474. The class given is cell-based. The following applies: Homo sapiens, BT-474, 72 h, read-out: GI50 (nmol/L), mean ± SD. An outline of the steps: (§1)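 Cell lines were STR-authenticated; MCF10A lines stably express mutant HER2. Test compounds were dissolved in DMSO and added to the cells. Growth was assessed 3 days after treatment, and GI50 was derived as the mean of three independent experiments.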

The next data set relates to NCI-N87. The data set is described as follows: Growth inhibition assay, NCI-N87. The class given is cell-based. The following applies: Homo sapiens, NCI-N87, 72 h, read-out: GI50 (nmol/L), mean ± SD. An outline of the steps:
as §1

In another data set the test system is MCF10A_HER2/insYVMA. In words: Growth inhibition assay, MCF10A_HER2/insYVMA. The class given is cell-based. As to conditions: Homo sapiens, 72 h, read-out: GI50 (nmol/L), mean ± SD. An outline of the steps: as §1
The subject of another data set is NCI-H1781. The data set is described as follows: Growth inhibition assay, NCI-H1781. The class given is cell-based. As to conditions: Homo sapiens, NCI-H1781, 72 h, read-out: GI50 (nmol/L), mean ± SD. In a few lines: as §1
A further data set concerns A-431. In words: Growth inhibition assay, A-431. The data set is classed as cell-based. As to conditions: Homo sapiens, A-431, 72 h, read-out: GI50 (nmol/L), mean ± SD. An outline of the steps: as §1
The next data set relates to HCC827. In words: Growth inhibition assay, HCC827. The data set is classed as cell-based. The following applies: Homo sapiens, HCC827, 72 h, read-out: GI50 (nmol/L), mean ± SD.
The next data set has as its system NCI-H1975. The data set is described as follows: Growth inhibition assay, NCI-H1975. As to conditions: Homo sapiens, NCI-H1975, 72 h, read-out: GI50 (nmol/L), mean ± SD. The data set is classed as cell-based.
Data set [2] deals with NCI-H1975 EGFR D770_N771insSVD. The data set is described as follows: Growth inhibition assay, NCI-H1975 EGFR D770_N771insSVD. The following applies: Homo sapiens, NCI-H1975, 72 h, read-out: GI50 (nmol/L), mean ± SD. The class given is cell-based.
In a further data set the test system is NIH/3T3_EGFR vIII. The data set is described as follows: Growth inhibition assay, NIH/3T3_EGFR vIII. The following applies: 72 h, read-out: GI50 (nmol/L), mean ± SD. The class given is cell-based.
Another data set concerns NCI-H460. In words: Growth inhibition assay, NCI-H460. The class given is cell-based. The following applies: Homo sapiens, NCI-H460, 72 h, read-out: GI50 (nmol/L), mean ± SD.
Data set [3] relates to HER2/HER3 signaling in SK-BR-3 cell line. In words: Western blot of HER2 signaling pathway in SK-BR-3 cells. The class given is cell-based. The following applies: SK-BR-3, 30–300 nmol/L.
A further data set deals with panel of 257 kinases. In words: Kinase selectivity panel. The data set is classed as biochemical. As to conditions: poziotinib at 300 nmol/L (100-fold IC50 of WT HER2); of 257 kinases tested. An outline of the steps: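 Test compound was screened at a single concentration against a 257-kinase panel. Peptide phosphorylation was quantified by mobility shift or IMAP assay, and percent inhibition was calculated. IC50s for off-target kinases were measured as singlets in duplicate mode.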

A further data set has as its target WT HER2 (Homo sapiens, UniProt P04626). The data set is described as follows: In-Cell Western phospho-HER2, MCF10A_HER2. The data set is classed as cell-based. An outline of the steps:
(§2)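 MCF10A cells stably expressing WT or mutant HER2 were seeded at 1.0 × 10⁴ cells/well in 96-well plates. They were exposed to test compound for 4 h. HER2-Tyr1196 phosphorylation was quantified by In-Cell Western, and IC50 was calculated.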

In another data set the target is HER2/S310F (Homo sapiens, UniProt P04626, S310F). In words: In-Cell Western phospho-HER2, MCF10A_HER2/S310F. The class given is cell-based. In a few lines:
as §2

For a further data set, the target named is HER2/L755S (Homo sapiens, UniProt P04626, L755S). The data set is described as follows: In-Cell Western phospho-HER2, MCF10A_HER2/L755S. The class given is cell-based. In a few lines:
as §2

In the next data set the target is HER2/V777L (Homo sapiens, UniProt P04626, V777L). The data set is described as follows: In-Cell Western phospho-HER2, MCF10A_HER2/V777L. The data set is classed as cell-based. In a few lines:
as §2

In a further data set the target is HER2/V842I (Homo sapiens, UniProt P04626, V842I). The data set is described as follows: In-Cell Western phospho-HER2, MCF10A_HER2/V842I. The data set is classed as cell-based. In a few lines: as §2
For the next data set, the target named is HER2/insYVMA (Homo sapiens, UniProt P04626, INS775YVMA). The data set is described as follows: In-Cell Western phospho-HER2, MCF10A_HER2/insYVMA. The class given is cell-based. In a few lines:
as §2

The subject of data set [4] is NCI-N87-luc intracranial xenograft. The data set is described as follows: Intracranial xenograft model, NCI-N87-luc. The data set is classed as in vivo, BALB/cAJcl-nu/nu mice. As to conditions: poziotinib once daily.

Take `C[C@H]1Oc2cc(cnc2N)-c2c(nn(C)c2C#N)CN(C)C(=O)c2ccc(F)cc21` [lorlatinib]: the “Kp,uu,brain” value in data set [1] was 0.21.

As for `Cc1cc(Nc2ncnc3ccc(NC4=NC(C)(C)CO4)cc23)ccc1Oc1ccn2ncnc2c1` [Tucatinib, tucatinib], the GI50 was 8.88 ± 8.19 nmol/L in the data set with BT-474; 12.2 ± 8.6 nmol/L in the data set with NCI-N87; over 1000 nmol/L in the data set on MCF10A_HER2/insYVMA; 229 ± 149 nmol/L with NCI-H1781; over 1000 nmol/L in the data set with A-431; over 1000 nmol/L with HCC827. In addition, the GI50 (in the data set on NCI-H1975; in data set [2]; in the data set with NIH/3T3_EGFR vIII; with NCI-H460) was over 1000 nmol/L throughout. The “phosphorylation of HER2, HER3, and their downstream proteins” value in data set [3] is on record as “inhibited”. In [3] (48 h), the “phosphorylation of HER3 and its downstream targets, AKT and ERK, at 48 h” value was “increased”.

`CCOc1cc2ncc(C#N)c(Nc3ccc(OCc4ccccn4)c(Cl)c3)c2cc1NC(=O)/C=C/CN(C)C` [Neratinib, neratinib]: the GI50 amounted to 1.03 ± 0.69 nmol/L in the data set with BT-474; 0.946 ± 0.771 nmol/L in the data set on NCI-N87; 84.3 ± 9 nmol/L in the data set on MCF10A_HER2/insYVMA; 15.4 ± 5.9 nmol/L in the data set with NCI-H1781; 35.8 ± 9.7 nmol/L in the data set on A-431; 292 ± 187 nmol/L with HCC827. Also, the GI50 in the data set with NCI-H1975 was found to be 236 ± 147 nmol/L; in data set [2] it was 130 ± 60 nmol/L; in the data set with NIH/3T3_EGFR vIII, 114 ± 72 nmol/L; in the data set on NCI-H460 it was 860 ± 67 nmol/L.

Consider `C=CC(=O)N1CCC(Oc2cc3c(Nc4ccc(Cl)c(Cl)c4F)ncnc3cc2OC)CC1` [Poziotinib, poziotinib], for which, in the data set on panel of 257 kinases, the “number of kinases inhibited at >50% of enzymatic activity” value is 41. Further, the 50% inhibitory concentration (IC50) was determined as 1.06 ± 0.13 nM at WT HER2; 0.932 ± 0.038 nM on HER2/S310F; 3.52 ± 0.18 nM against HER2/L755S; 0.819 ± 0.121 nM on HER2/V777L; 1.84 ± 0.24 nM at HER2/V842I; 0.956 ± 0.132 nM against HER2/insYVMA. The GI50 in the data set on BT-474 was found to be 0.508 ± 0.267 nmol/L; with NCI-N87, 0.345 ± 0.159 nmol/L; with MCF10A_HER2/insYVMA, 8.27 ± 0.93 nmol/L; in the data set with NCI-H1781, 2.47 ± 1.35 nmol/L; in the data set with A-431 it was 0.695 ± 0.174 nmol/L; in the data set on HCC827 it was 2.17 ± 0.75 nmol/L. In addition, the GI50 in the data set on NCI-H1975 is 14.2 ± 7.5 nmol/L; in data set [2] it was 3.87 ± 2.04 nmol/L; in the data set with NIH/3T3_EGFR vIII it was 12.7 ± 15.1 nmol/L; in the data set with NCI-H460 it was over 1000 nmol/L. The “antitumor effect (total flux)” value in data set [4] is “failed to show tumor regression”. For the same compound, the “Kp,uu,brain” value in data set [1] (no reference given) was 0.06.

As usually defined, the IC50 is the concentration at which inhibition is half-maximal. Lower therefore signals greater potency.

The values are drawn from publication PMC9899605 (Cancer Science, 2022).
